Data: ChEMBL document CHEMBL1134685, “Antitumor Agents. 211. Fluorinated 2-phenyl-4-quinolone derivatives as antimitotic antitumor agents” (J Med Chem, 2001)

What was measured:
Tubulin alpha chain [1] = target: T1, Tubulin alpha chain (Sus scrofa, UniProt P02550); assay: (§1) Inhibition of tubulin polymerization. (ITP)
In short: (§2)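 Tubulin polymerization inhibition, with reaction mixtures containing 10 μM tubulin. Result given as IC50.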

[2] = Inhibition of in vitro tumor cell growth of […], melanoma; type: functional; conditions: Homo sapiens
Tubulin alpha chain [3] = target: T1, Tubulin alpha chain; assay: Inhibition of tubulin polymerization (ITP); in short: as §2
K562 = assay: Inhibition of in vitro tumor cell growth of K-562, leukemia cell line; type: functional; conditions: Homo sapiens
NCI-H226 = assay: Inhibition of tumor cell growth of NCI-H226, non-small-cell lung cell line; type: functional; conditions: Homo sapiens
SF-268 = assay: Inhibition of in vitro tumor cell growth of SF-268, CNS tumor cell line; type: functional; conditions: Homo sapiens
RXF 393 = assay: Inhibition of in vitro tumor cell growth of RXF-393, renal cancer cell line; type: functional; conditions: Homo sapiens
HCT-116 = assay: Inhibition of in vitro tumor cell growth of HCT116, colon cancer cell line; type: functional; conditions: Homo sapiens
SF-295 = assay: Inhibition of in vitro tumor cell growth of SF-295, CNS tumor cell line; type: functional; conditions: Homo sapiens
[4] = target: Tubulin alpha chain (Sus scrofa) (UniProt P02550); assay: as §1; in short: as §2
Sequence of Tubulin alpha chain (Sus scrofa) (P02550 whole entry, looked up): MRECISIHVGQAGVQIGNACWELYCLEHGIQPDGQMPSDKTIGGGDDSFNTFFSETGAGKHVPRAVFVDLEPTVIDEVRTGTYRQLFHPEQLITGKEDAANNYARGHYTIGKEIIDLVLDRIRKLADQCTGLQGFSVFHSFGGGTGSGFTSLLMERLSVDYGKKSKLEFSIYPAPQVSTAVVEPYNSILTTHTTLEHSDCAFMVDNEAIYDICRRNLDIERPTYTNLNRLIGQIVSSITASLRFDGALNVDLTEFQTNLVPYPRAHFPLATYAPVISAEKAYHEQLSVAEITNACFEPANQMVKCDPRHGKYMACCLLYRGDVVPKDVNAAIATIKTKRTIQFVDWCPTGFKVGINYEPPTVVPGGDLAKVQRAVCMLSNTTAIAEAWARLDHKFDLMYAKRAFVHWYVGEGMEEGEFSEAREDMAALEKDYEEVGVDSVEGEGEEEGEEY

OVCAR-3 = assay: Inhibition of in vitro tumor cell growth of OVCAR-3,ovarian cancer cell line; type: functional; conditions: Homo sapiens

T1 sequence (P02550 whole entry, looked up): as above

SMILES | IC50 (Tubulin alpha chain [1]) [µM] | IC50 (Tubulin alpha chain [3]) [µM] | GI50 (K562) [µM] | GI50 (NCI-H226) [µM] | GI50 (HCT-116) [µM] | IC50 [4] [µM] | GI50 (OVCAR-3) [µM] | GI50 [2] [µM] | GI50 (SF-268) [µM] | GI50 (RXF 393) [µM] | GI50 (SF-295) [µM]
O=c1cc(-c2ccccc2F)[nH]c2cc3c(cc12)OCO3 | – | 0.68 | – | – | – | – | – | 0.0209 | – | – | –
CCOC(=O)COc1cc(-c2ccccc2F)nc2cc3c(cc12)OCO3 | > 40 | – | 38 | > 100 | 72.4 | – | – | 72.4 | > 100 | > 100 | > 100
Oc1cc(-c2ccccc2)nc2ccccc12 | – | 7.3 | – | – | – | – | – | – | – | – | –
O=c1[nH]c(/C=C/c2ccccc2)nc2ccccc12 | 5 | – | – | – | – | – | – | – | – | – | –
O=c1cc(-c2ccccc2F)[nH]c2ccc(N3CCCC3)cc12 | – | – | 0.0324 | – | – | 0.46 | – | < 0.01 | 0.0389 | < 0.01 | –
Fc1ccccc1-c1cc(S)c2cc3c(cc2n1)OCO3 | – | – | 56.2 | 16.6 | 5.5 | – | 21.4 | 4.07 | 20 | 29.5 | 11.7

Now from value to compound, other results behind:

IC50 (Tubulin alpha chain [1]) [µM] | IC50 (Tubulin alpha chain [3]) [µM] | GI50 (K562) [µM] | GI50 (NCI-H226) [µM] | GI50 (HCT-116) [µM] | IC50 [4] [µM] | GI50 (OVCAR-3) [µM] | SMILES | GI50 [2] [µM] | GI50 (SF-268) [µM] | GI50 (RXF 393) [µM] | GI50 (SF-295) [µM]
12 | – | – | – | – | – | – | O=C(O)CCCOc1cc(-c2ccccc2F)nc2cc3c(cc12)OCO3 | – | – | – | –
> 40 | – | – | – | > 100 | – | – | CCOC(=O)CCCOc1cc(-c2ccccc2F)nc2cc3c(cc12)OCO3 | 57.5 | > 100 | – | –
> 20 | – | > 100 | > 100 | > 100 | – | > 100 | O=C(O)COc1cc(-c2ccccc2F)nc2cc3c(cc12)OCO3 | > 100 | > 100 | > 100 | > 100
> 40 | – | – | – | – | – | – | Cn1c(-c2ccccc2)cc(=O)c2ccccc21 | – | – | – | –
